Source: ChEMBL document CHEMBL5329147, “Synthesis of tryptanthrin appended dispiropyrrolidine oxindoles and their antibacterial evaluation” (RSC Med Chem, 2023)
Converted amounts (≈) assume the structure as drawn.

What was measured:
Staphylococcus aureus [1] = test: Synergistic antibacterial activity against Staphylococcus aureus ATCC 29213 assessed as fractional inhibitory concentration index incubated for 24 hrs in the presence of gentamycin by checkerboard assay; type: functional
How it was run: (§1)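 Checkerboard in 96-well plates. The test agent was diluted two-fold along one axis and the partner antibiotic two-fold along the other, with ~10^5 CFU/mL inoculum, 37 °C for 24 h. ΣFIC = FIC A + FIC B, each FIC being the MIC in combination divided by the MIC alone.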

Staphylococcus aureus [2] = test: Synergistic antibacterial activity against Staphylococcus aureus ATCC 29213 assessed as bacterial growth inhibition incubated for 24 hrs in presence of vancomycin by checkerboard assay; type: functional
How it was run: (§2)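 Checkerboard in 96-well plates: two-fold serial dilutions, one agent along abscissa, partner antibiotic along ordinate. Wells received ~10⁵ CFU/mL S. aureus ATCC 29213 in MHBII. Incubation 37 °C, 24 h. ΣFIC = FIC A + FIC B, each FIC being combination MIC divided by MIC alone.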

Staphylococcus aureus [3] = test: Antibacterial activity against methicillin resistant Staphylococcus aureus NRS 186 assessed as bacterial growth inhibition incubated for 18 to 24 hrs by broth microdilution method; type: functional; details: time 18-24 hrs
How it was run: (§3)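 CLSI broth microdilution in MHBII; overnight starter cultures (single MHA colony, 37 °C, shaking) adjusted by OD600 to 10^6 CFU/mL. Compounds from DMSO stocks (10 mg/mL), two-fold series 64–0.5 mg/L. Incubation 37 °C, 18-24 h. MIC = lowest concentration with no visible growth. Three independent determinations, each in duplicate.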

Staphylococcus aureus [4] = test: Synergistic antibacterial activity against Staphylococcus aureus ATCC 29213 assessed as bacterial growth inhibition incubated for 24 hrs in presence of ceftazidime by checkerboard assay; type: functional; how it was run: as §2
Pseudomonas aeruginosa = test: Antibacterial activity against Pseudomonas aeruginosa ATCC 27853 assessed as bacterial growth inhibition incubated for 18 to 24 hrs by broth microdilution method; type: functional; details: time 18-24 hrs
How it was run: (§4)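 CLSI broth microdilution. Overnight starter cultures (single colony, MHBII, 37 °C, shaking 18–24 h) were diluted by OD600 to 10^6 CFU/mL in MHBII. Two-fold dilutions from […] were made from 10 mg/mL DMSO stocks, then incubated 37 °C for 18-24 h. The MIC was the lowest concentration with no visible growth. Three independent runs, duplicate samples.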

Vero = test: Cytotoxicity against African green monkey Vero cells assessed as cell viability incubated for 72 hrs by MTT assay; type: toxicity, cell-based; details: chlorocebus sabaeus
How it was run: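 MTT assay on Vero cells, ~10^3 cells/well, 37 °C, 5% CO2. Compound was added at 24 h (100-12.5 μg/mL) for 72 h, then MTT for 4 h at 37 °C. Formazan was dissolved in DMSO and read at 540 nm. CC50 was the lowest concentration giving 50% viability loss. Doxorubicin positive control; triplicate.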

Klebsiella pneumoniae = test: Antibacterial activity against Klebsiella pneumoniae BAA 1705 assessed as bacterial growth inhibition incubated for 18 to 24 hrs by broth microdilution method; type: functional; details: time 18-24 hrs; how it was run: as §4
Staphylococcus aureus [5] = test: Antibacterial activity against methicillin resistant Staphylococcus aureus NRS 129 assessed as bacterial growth inhibition incubated for 18 to 24 hrs by broth microdilution method; type: functional; details: time 18-24 hrs; how it was run: as §3
Acinetobacter baumannii = test: Antibacterial activity against Acinetobacter baumannii BAA-1605 assessed as bacterial growth inhibition incubated for 18 to 24 hrs by broth microdilution method; type: functional; details: time 18-24 hrs; how it was run: as §4
Staphylococcus aureus [6] = test: Antibacterial activity against methicillin resistant Staphylococcus aureus NRS 191 assessed as bacterial growth inhibition incubated for 18 to 24 hrs by broth microdilution method; type: functional; details: time 18-24 hrs; how it was run: as §3
Staphylococcus aureus [7] = test: Synergistic antibacterial activity against Staphylococcus aureus ATCC 29213 assessed as fractional inhibitory concentration index incubated for 24 hrs in the presence of vancomycin by checkerboard assay; type: functional; how it was run: as §1
Staphylococcus aureus [8] = test: Antibacterial activity against methicillin resistant Staphylococcus aureus NRS 194 assessed as bacterial growth inhibition incubated for 18 to 24 hrs by broth microdilution method; type: functional; details: time 18-24 hrs; how it was run: as §3
[9] = Selectivity ratio of CC50 for African green monkey Vero cells to MIC against Staphylococcus aureus ATCC 29213; type: toxicity, cell-based
Staphylococcus aureus [10] = test: Antibacterial activity against methicillin resistant Staphylococcus aureus NRS 119 assessed as bacterial growth inhibition incubated for 18 to 24 hrs by broth microdilution method; type: functional; details: time 18-24 hrs; how it was run: as §3
Staphylococcus aureus [11] = test: Synergistic antibacterial activity against Staphylococcus aureus ATCC 29213 assessed as bacterial growth inhibition incubated for 24 hrs in presence of gentamycin by checkerboard assay; type: functional; how it was run: as §2
Staphylococcus aureus [12] = test: Synergistic antibacterial activity against Staphylococcus aureus ATCC 29213 assessed as fractional inhibitory concentration index incubated for 24 hrs in the presence of rifampicin by checkerboard assay; type: functional; how it was run: as §1
Staphylococcus aureus [13] = test: Synergistic antibacterial activity against Staphylococcus aureus ATCC 29213 assessed as bacterial growth inhibition incubated for 24 hrs in presence of daptomycin by checkerboard assay; type: functional; how it was run: as §2
Escherichia coli = test: Antibacterial activity against Escherichia coli ATCC 25922 assessed as bacterial growth inhibition incubated for 18 to 24 hrs by broth microdilution method; type: functional; details: time 18-24 hrs; how it was run: as §4
Staphylococcus aureus [14] = test: Synergistic antibacterial activity against Staphylococcus aureus ATCC 29213 assessed as bacterial growth inhibition incubated for 24 hrs in presence of linezolid by checkerboard assay; type: functional; how it was run: as §2
Staphylococcus aureus [15] = test: Synergistic antibacterial activity against Staphylococcus aureus ATCC 29213 assessed as bacterial growth inhibition incubated for 24 hrs in presence of rifampicin by checkerboard assay; type: functional; how it was run: as §2
Staphylococcus aureus [16] = test: Synergistic antibacterial activity against Staphylococcus aureus ATCC 29213 assessed as fractional inhibitory concentration index incubated for 24 hrs in the presence of minocycline by checkerboard assay; type: functional; how it was run: as §1
Staphylococcus aureus [17] = test: Antibacterial activity against Staphylococcus aureus ATCC 29213 assessed as bacterial growth inhibition incubated for 18 to 24 hrs by broth microdilution method; type: functional; details: Staphylococcus aureus, ATCC 29213; time 18-24 hrs; read-out: MIC; how it was run: as §4
Staphylococcus aureus [18] = test: Antibacterial activity against methicillin resistant Staphylococcus aureus NRS 198 assessed as bacterial growth inhibition incubated for 18 to 24 hrs by broth microdilution method; type: functional; details: time 18-24 hrs; how it was run: as §3
Staphylococcus aureus [19] = test: Synergistic antibacterial activity against Staphylococcus aureus ATCC 29213 assessed as fractional inhibitory concentration index incubated for 24 hrs in the presence of levofloxacin by checkerboard assay; type: functional; how it was run: as §1
Staphylococcus aureus [20] = test: Synergistic antibacterial activity against Staphylococcus aureus ATCC 29213 assessed as bacterial growth inhibition incubated for 24 hrs in presence of meropenem by checkerboard assay; type: functional; how it was run: as §2
Staphylococcus aureus [21] = test: Antibacterial activity against vancomycin resistant Staphylococcus aureus […] 12 assessed as bacterial growth inhibition incubated for 18 to 24 hrs by broth microdilution method; type: functional; details: time 18-24 hrs; how it was run: as §3
Staphylococcus aureus [22] = test: Synergistic antibacterial activity against Staphylococcus aureus ATCC 29213 assessed as fractional inhibitory concentration index incubated for 24 hrs in the presence of meropenem by checkerboard assay; type: functional; how it was run: as §1
Staphylococcus aureus [23] = test: Antibacterial activity against vancomycin resistant Staphylococcus aureus […] 4 assessed as bacterial growth inhibition incubated for 18 to 24 hrs by broth microdilution method; type: functional; details: time 18-24 hrs; how it was run: as §3
Staphylococcus aureus [24] = test: Synergistic antibacterial activity against Staphylococcus aureus ATCC 29213 assessed as fractional inhibitory concentration index incubated for 24 hrs in the presence of ceftazidime by checkerboard assay; type: functional; how it was run: as §1
Staphylococcus aureus [25] = test: Synergistic antibacterial activity against Staphylococcus aureus ATCC 29213 assessed as fractional inhibitory concentration index incubated for 24 hrs in the presence of linezolid by checkerboard assay; type: functional; how it was run: as §1
Staphylococcus aureus [26] = test: Synergistic antibacterial activity against Staphylococcus aureus ATCC 29213 assessed as bacterial growth inhibition incubated for 24 hrs in presence of levofloxacin by checkerboard assay; type: functional; how it was run: as §2
Staphylococcus aureus [27] = test: Bactericidal activity against Staphylococcus aureus ATCC 29213 assessed as reduction in bacterial load at 10 times of MIC incubated for 24 hrs by time kill analysis; type: functional
How it was run: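 Time-kill assay. ~10^6 CFU/mL in MHBII was exposed to 1X and 10X MIC, 37 °C with shaking for 24 h. Samples were taken at 0, 1, 6 and 24 h, serially diluted in PBS, plated on MHA and incubated 37 °C 18–20 h. Colonies were counted as CFU/mL survivors. Three repeats in duplicate; mean plotted.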

Staphylococcus aureus [28] = test: Synergistic antibacterial activity against Staphylococcus aureus ATCC 29213 assessed as fractional inhibitory concentration index incubated for 24 hrs in the presence of daptomycin by checkerboard assay; type: functional; how it was run: as §1
Staphylococcus aureus [29] = test: Antibacterial activity against methicillin sensitive Staphylococcus aureus ATCC 29213 assessed as bacterial growth inhibition incubated for 18 to 24 hrs by broth microdilution method; type: functional; details: time 18-24 hrs; how it was run: as §3
Staphylococcus aureus [30] = test: Antibacterial activity against methicillin resistant Staphylococcus aureus NRS 193 assessed as bacterial growth inhibition incubated for 18 to 24 hrs by broth microdilution method; type: functional; details: time 18-24 hrs; how it was run: as §3
Staphylococcus aureus [31] = test: Synergistic antibacterial activity against Staphylococcus aureus ATCC 29213 assessed as bacterial growth inhibition incubated for 24 hrs in presence of minocycline by checkerboard assay; type: functional; how it was run: as §2
Staphylococcus aureus [32] = test: Antibacterial activity against methicillin resistant Staphylococcus aureus NRS 192 assessed as bacterial growth inhibition incubated for 18 to 24 hrs by broth microdilution method; type: functional; details: time 18-24 hrs; how it was run: as §3

CCN1C(=O)[C@@]2(CN(C)C3(c4cc(Br)ccc4-n4c3nc3ccccc3c4=O)C2(C#N)C#N)c2ccccc21 (stereo partly drawn)
FIC (Staphylococcus aureus [1]): 2
MIC (Staphylococcus aureus [2]): 0.25 µg/mL
MIC (Staphylococcus aureus [3]): 0.25 µg/mL (≈ 0.433 µM)
MIC (Staphylococcus aureus [4]): 0.25 µg/mL
MIC (Pseudomonas aeruginosa): > 64 µg/mL
Activity (Vero): Non-Toxic
MIC (Klebsiella pneumoniae): > 64 µg/mL
MIC (Staphylococcus aureus [5]): 0.125 µg/mL (≈ 0.216 µM)
MIC (Acinetobacter baumannii): > 64 µg/mL
MIC (Staphylococcus aureus [6]): 0.063 µg/mL (≈ 0.109 µM)
FIC (Staphylococcus aureus [7]): 2
MIC (Staphylococcus aureus [8]): 0.5 µg/mL (≈ 0.866 µM)
selectivity ratio [9]: 40
MIC (Staphylococcus aureus [10]): 0.125 µg/mL (≈ 0.216 µM)
MIC (Staphylococcus aureus [11]): 0.25 µg/mL
FIC (Staphylococcus aureus [12]): 2
MIC (Staphylococcus aureus [13]): 0.25 µg/mL
MIC (Escherichia coli): > 64 µg/mL
MIC (Staphylococcus aureus [14]): 0.25 µg/mL
MIC (Staphylococcus aureus [15]): 0.25 µg/mL
FIC (Staphylococcus aureus [16]): 2
MIC (Staphylococcus aureus [17]): 0.125 µg/mL (≈ 0.216 µM)
MIC (Staphylococcus aureus [18]): 0.125 µg/mL (≈ 0.216 µM)
FIC (Staphylococcus aureus [19]): 2
MIC (Staphylococcus aureus [20]): 0.25 µg/mL
MIC (Staphylococcus aureus [21]): 0.25 µg/mL (≈ 0.433 µM)
FIC (Staphylococcus aureus [22]): 2
MIC (Staphylococcus aureus [23]): 0.5 µg/mL (≈ 0.866 µM)
FIC (Staphylococcus aureus [24]): 2
FIC (Staphylococcus aureus [25]): 2
MIC (Staphylococcus aureus [26]): 0.25 µg/mL
Activity (Staphylococcus aureus [27]): Dose-Dependent Effect
Activity (Staphylococcus aureus [27]; record 2): ~2.7 log10CFU/ml
FIC (Staphylococcus aureus [28]): 2
MIC (Staphylococcus aureus [29]): 0.125 µg/mL (≈ 0.216 µM)
MIC (Staphylococcus aureus [30]): 0.25 µg/mL (≈ 0.433 µM)
MIC (Staphylococcus aureus [31]): 0.25 µg/mL
MIC (Staphylococcus aureus [32]): 0.125 µg/mL (≈ 0.216 µM)
